Laboratory results as given in ChEMBL document CHEMBL4002570, “Synthesis and cytostatic properties of polyfunctionalized furanoallocolchicinoids” (Eur J Med Chem, 2017).
Calls of active or inactive are those of the source.

Assays:
[1] = system: PANC-1; test: Cytotoxicity against 2D culture of human PANC1 cells measured after 72 hrs by MTT assay; type: functional, cell-based; settings: PANC-1, 72 h
Outline: (§1)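 Cells (tumor lines and HaCaT in DMEM with 10% FCS; bone-marrow MSC at passages 2-6) seeded at 3x10⁵ cells/mL 24 h before and allowed to adhere. Compounds dissolved in DMSO (20 mM stock), diluted 20 µM to 0.1 nM, exposed 72 h. MTT added for the last 6 h, formazan dissolved in DMSO, OD read at 540 nm. IC50 taken from titration curves.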

[2] = system: COLO357; test: Cytotoxicity against 2D culture of human Colo-357 cells measured after 72 hrs by MTT assay; type: functional, cell-based; settings: COLO357, 72 h; outline: as §1
[3] = system: BXPC-3; test: Cytotoxicity against 2D culture of human BxPC3 cells measured after 72 hrs by MTT assay; type: functional, cell-based; settings: BXPC-3, 72 h; outline: as §1
[4] = system: MIA PaCa-2; test: Cytotoxicity against 2D culture of human MIAPaCa2 cells measured after 72 hrs by MTT assay; type: functional, cell-based; settings: MIA PaCa-2, 72 h; outline: as §1
[5] = system: A549; test: Cytotoxicity against 2D culture of human A549 cells measured after 72 hrs by MTT assay; type: functional, cell-based; settings: A549, 72 h; outline: as §1
[6] = system: PANC-1; test: Disruption of preformed spheroids in human PANC1 cells at 1 uM measured after 48 hrs by propidium staining based flow cytometry; type: functional, cell-based
[7] = system: COLO357; test: Induction of lysosomal membrane hyperpolarization in 3D culture of human Colo-357 cells at 1 uM measured after 48 hrs by LysoTrackRed dye based flow cytometry; type: functional, cell-based
Outline: (§2)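 Spheroids on polyHEMA exposed to 1 µM for 48 h, trypsinized. Live cells stained for 1 h with DiOC₆ (mitochondrial potential), LysoTrackerRed (lysosomal potential) or propidium iodide (membrane permeability), then analyzed by flow cytometry.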

[8] = system: HaCaT; test: Cytotoxicity against 2D culture of human HaCaT cells measured after 72 hrs by MTT assay; type: cell-based; outline: as §1
[9] = system: MIA PaCa-2; test: Induction of apoptosis in 3D culture of human MIAPaCa2 cells assessed as accumulation at G2/M phase at 1 uM measured after 72 hrs by propidium iodide staining based flow cytometry; type: functional, cell-based
Outline: (§3)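 Cultures (2D or polyHEMA spheroids) exposed to 1 µM for 72 h. Cells trypsinized, washed in ice-cold PBS, fixed in 70% ethanol for 2 h at −20 °C, stained with propidium iodide 50 µg/ml plus […] 10 µg/ml. Flow cytometry with 2000 events. Phase distribution gated on dot plots; apoptotic cells excluded in 3D histograms.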

[10] = system: COLO357; test: Induction of F-actin expression in 3D culture of human Colo-357 cells at 1 uM measured after 48 hrs by propidium staining based flow cytometry; type: functional, cell-based
Outline: (§4)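 Spheroids on polyHEMA exposed to 1 µM for 48 h, trypsinized, permeabilized, stained with anti-tubulin antibody and phalloidin-AlexaFluor488 for F-actin, and analyzed by flow cytometry.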

[11] = system: COLO357; test: Induction of cell membrane permeability in 3D culture of human Colo-357 cells at 1 uM measured after 48 hrs by propidium iodide staining based flow cytometry; type: functional; outline: as §2
[12] = system: COLO357; test: Disruption of mitotic spindle in human Colo-357 cells at 1 uM measured after 72 hrs by Hoechst 33342 staining based confocal microscopic analysis; type: functional, cell-based
[13] = system: MIA PaCa-2; test: Induction of apoptosis in 2D culture of human MIAPaCa2 cells assessed as accumulation at G2/M phase at 1 uM measured after 72 hrs by propidium iodide staining based flow cytometry; type: functional, cell-based
[14] = system: EA.hy 926; test: Cytotoxicity against 3D culture of human EAhy926 cells up to 10000 nM measured after 72 hrs by MTT assay; type: cell-based; settings: ea.hy 926, 72 h
Outline: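 Spheroids formed on polyHEMA-coated plates before drug addition, then handled like 2D MTT: dilutions from 20 µM to 0.1 nM, 72 h exposure, MTT for the final 6 h, DMSO solubilization, OD at 540 nm. Inhibition index = 1 − OD(exp)/OD(control); IC50 read at the 50% cutoff.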

[15] = system: COLO357; test: Induction of total tubulin expression in 3D culture of human Colo-357 cells measured after 48 hrs by propidium iodide staining based flow cytometry; type: functional, cell-based; outline: as §4
[16] = system: COLO357; test: Disruption of preformed spheroids in human Colo-357 cells at 1 uM measured after 48 hrs by propidium staining based flow cytometry; type: functional, cell-based
[17] = system: COLO357; test: Induction of beta-tubulin expression in human Colo-357 cells assessed as mean fluorescence intensity at 1 uM measured after 24 hrs by Hoechst 33342 staining based confocal microscopic analysis (reference value: 52 +/- 12); type: functional
[18] = Cytotoxicity against 2D culture of human MSC measured after 72 hrs by MTT assay; type: cell-based; outline: as §1
[19] = system: MIA PaCa-2; test: Induction of lysosomal membrane hyperpolarization in 3D culture of human MIAPaCa2 cells at 1 uM measured after 48 hrs by LysoTrackRed dye based flow cytometry; type: functional, cell-based; outline: as §2
[20] = system: MIA PaCa-2; test: Induction of F-actin expression in 3d culture of human MIAPaCa2 cells at 1 uM measured after 48 hrs by propidium staining based flow cytometry; type: functional, cell-based; outline: as §4
[21] = system: MIA PaCa-2; test: Induction of cell membrane permeability in 3D culture of human MIAPaCa2 cells at 1 uM measured after 48 hrs by propidium iodide staining based flow cytometry; type: functional; outline: as §2
[22] = system: COLO357; test: Induction of mitochondrial membrane hyperpolarization in 3D culture of human Colo-357 cells at 1 uM measured after 48 hrs by DiOC6 dye based flow cytometry; type: functional, cell-based; outline: as §2
[23] = system: MIA PaCa-2; test: Induction of mitochondrial membrane hyperpolarization in 3D culture of human MIAPaCa2 cells at 1 uM measured after 48 hrs by DiOC6 dye based flow cytometry; type: functional, cell-based; outline: as §2
[24] = system: MIA PaCa-2; test: Disruption of preformed spheroids in human MIAPaCa2 cells at 1 uM measured after 48 hrs by propidium staining based flow cytometry; type: functional, cell-based
[25] = system: EA.hy 926; test: Cytotoxicity against 2D culture of human EAhy926 cells measured after 72 hrs by MTT assay; type: cell-based; settings: EA.hy 926, 72 h; outline: as §1
[26] = system: COLO357; test: Induction of apoptosis in 2D culture of human Colo-357 cells assessed as accumulation at G2/M phase at 1 uM measured after 72 hrs by propidium iodide staining based flow cytometry; type: functional, cell-based; outline: as §3
[27] = system: COLO357; test: Induction of apoptosis in 3D culture of human Colo-357 cells assessed as accumulation at G2/M phase at 1 uM measured after 72 hrs by propidium iodide staining based flow cytometry; type: functional, cell-based; outline: as §3
[28] = system: COLO357; test: Induction of beta-tubulin expression in human Colo-357 cells at 1 uM measured after 24 hrs by Hoechst 33342 staining based confocal microscopic analysis; type: functional, cell-based
Outline: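 Colo-357 in 2D exposed to 1 µM for 24 h, fixed, then stained with anti-β-tubulin antibody (red) and Hoechst 33342. Confocal imaging; mean fluorescence intensity from red pixel counts over several fields; significance taken at p<0.05.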

COc1cc2c(c(OC)c1OC)-c1cc3cc(COC(C)=O)oc3cc1C(=O)CC2
IC50 [1]: 16 nM | IC50 [2]: 16 nM | IC50 [3]: 16 nM | IC50 [4]: 16 nM | IC50 [5]: 80 nM

COc1cc2c(c(OC)c1OC)-c1cc3cc(C(C)O)oc3cc1C(O)CC2 (centres undefined)
IC50 [1]: 30 nM | IC50 [2]: 64 nM | IC50 [3]: 30 nM | IC50 [4]: 64 nM | IC50 [5]: 80 nM

COc1cc2c(c(OC)c1OC)-c1cc3cc(CO)oc3cc1C(O)CC2 (centres undefined)
Activity [6]: Active | Activity [7]: Active | IC50 [8]: 16 nM | IC50 [1]: 16 nM | Activity [9]: Active | Activity [10]: Active | Activity [11]: Active | Activity [12]: Active | Activity [13]: Active | Activity [14]: Non-Toxic | Activity [15]: Active | Activity [16]: Active | Flu intensity [17]: 110 | IC50 [2]: 16 nM | IC50 [18]: > 800 nM | Activity [19]: Active | Activity [20]: Active | IC50 [3]: 16 nM | Activity [21]: Active | Activity [22]: Active | IC50 [4]: 16 nM | Activity [23]: Active | Activity [24]: Active | IC50 [5]: 16 nM | IC50 [25]: > 800 nM | Activity [26]: Active | Activity [27]: Active | Activity [28]: Active

COc1cc2c(c(OC)c1OC)-c1ccc(OC)c(=O)cc1[C@@H](NC(C)=O)CC2 [COLCHICINE]
Activity [6]: Active | Activity [7]: Active | IC50 [8]: 80 nM | IC50 [1]: 80 nM | Activity [9]: Active | Activity [10]: inactive | Activity [11]: Active | Activity [12]: Active | Activity [13]: Active | Activity [14]: Non-Toxic | Activity [15]: Active | Activity [16]: Active | Flu intensity [17]: 74 | IC50 [2]: 160 nM | IC50 [18]: > 800 nM | Activity [19]: Active | Activity [20]: Active | IC50 [3]: 80 nM | Activity [21]: Active | Activity [22]: Active | IC50 [4]: 160 nM | Activity [23]: Active | Activity [24]: Active | IC50 [5]: 400 nM | IC50 [25]: > 800 nM | Activity [26]: Active | Activity [27]: Active | Activity [28]: Active

COc1cc2c(c(OC)c1OC)-c1cc3cc(C(C)O)oc3cc1C(=O)CC2 (centres undefined)
IC50 [1]: 70 nM | IC50 [2]: 100 nM | IC50 [3]: 80 nM | IC50 [4]: > 100 nM | IC50 [5]: 40 nM

COc1cc2c(c(OC)c1OC)-c1cc3cc(CCO)oc3cc1C(O)CC2 (centres undefined)
IC50 [1]: 400 nM | IC50 [2]: > 400 nM | IC50 [3]: 400 nM | IC50 [4]: > 400 nM | IC50 [5]: 400 nM

COc1cc2c(c(OC)c1OC)-c1cc3cc(CO)oc3cc1C(=O)CC2
Activity [6]: Active | Activity [7]: Active | IC50 [8]: 16 nM | IC50 [1]: 16 nM | Activity [9]: Active | Activity [10]: inactive | Activity [11]: Active | Activity [12]: Active | Activity [13]: Active | Activity [14]: Non-Toxic | Activity [15]: Active | Activity [16]: Active | Flu intensity [17]: 73 | IC50 [2]: 16 nM | IC50 [18]: > 800 nM | Activity [19]: Active | Activity [20]: Active | IC50 [3]: 16 nM | Activity [21]: Active | Activity [22]: Active | IC50 [4]: 64 nM | Activity [23]: Active | Activity [24]: Active | IC50 [5]: 16 nM | IC50 [25]: > 800 nM | Activity [26]: Active | Activity [27]: Active | Activity [28]: Active

COc1cc2c(c(OC)c1OC)-c1cc3cc(CCO)oc3cc1C(=O)CC2
IC50 [1]: 400 nM | IC50 [2]: > 400 nM | IC50 [3]: 400 nM | IC50 [4]: > 400 nM | IC50 [5]: 400 nM
